In ChEMBL document CHEMBL4422642, “Antiproliferative and Antimigratory Effects of a Novel YAP-TEAD Interaction Inhibitor Identified Using in Silico Molecular Docking” (J Med Chem, 2019):
Calls of active or inactive are those of the source. No cut-off for these calls is given here.

Assays:
[1] = Inhibition of TEAD in rat VSMC assessed as reduction in CTGF m-RNA expression incubated for 2 hrs followed by compound wash out and re-treatment for 4 hrs by NanoGlo assay
[2] = target: T1, Serum response factor (Homo sapiens) (UniProt P11831); assay: Inhibition of SRF (unknown origin) mediated VP16 transcription expressed in human HeLa cells assessed as basal transcriptional activity level up to 100 uM after 6 hrs by nanoluciferase reporter gene assay; format: cell-based
T1 sequence (whole entry): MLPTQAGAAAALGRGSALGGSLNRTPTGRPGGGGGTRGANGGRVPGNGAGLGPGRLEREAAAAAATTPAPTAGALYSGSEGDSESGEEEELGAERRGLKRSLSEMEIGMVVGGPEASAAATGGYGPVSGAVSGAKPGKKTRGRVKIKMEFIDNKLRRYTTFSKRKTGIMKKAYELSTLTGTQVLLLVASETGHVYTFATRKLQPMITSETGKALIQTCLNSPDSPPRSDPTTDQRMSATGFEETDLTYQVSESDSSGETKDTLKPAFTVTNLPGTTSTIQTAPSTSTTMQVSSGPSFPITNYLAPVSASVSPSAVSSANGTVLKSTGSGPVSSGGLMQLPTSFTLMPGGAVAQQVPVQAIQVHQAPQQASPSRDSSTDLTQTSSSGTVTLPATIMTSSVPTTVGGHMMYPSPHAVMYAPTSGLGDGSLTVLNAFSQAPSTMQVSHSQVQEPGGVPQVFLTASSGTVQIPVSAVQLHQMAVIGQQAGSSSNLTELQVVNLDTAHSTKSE

VSMC [3] = assay: Inhibition of 36B4 m-RNA expression in rat VSMC at 60 uM by RT-qPCR analysis; format: functional, cell-based
Summary of the method: (§1)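 Rat aortic VSMCs (male Sprague-Dawley, 10% FCS/DMEM) were treated with 60 μM compound for 6 h; n = 3. Total RNA was reverse-transcribed with random primers and quantified by SYBR Green qPCR. Data were normalized to nonstimulated controls.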

VSMC [4] = assay: Antimigratory activity in rat VSMC incubated for overnight followed by media replacement and measured every hour for 24 hrs by phase contrast microscopic analysis; format: functional, cell-based
Summary of the method: (§2)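 IncuCyte real-time scratch wound assay. Cells were seeded in 96-well plates and grown 36 h, then pretreated overnight with compound. Wells were scratched and the medium was replaced with compound-containing medium. Phase-contrast images of the wound were taken hourly for 24 h and relative wound confluence was calculated; n = 4.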

HeLa [5] = assay: Inhibition of TEAD in human HeLa cells assessed as reduction in CCN1 m-RNA expression incubated for 2 hrs followed by compound wash out and re-treatment for 4 hrs by NanoGlo assay; format: cell-based
HeLa [6] = assay: Inhibition of Gal4 expression in human HeLa cells assessed as basal transcriptional activity level at 100 uM after 6 hrs by nanoluciferase reporter gene assay; format: functional, cell-based
HeLa [7] = assay: Inhibition of TNT1 m-RNA expression in human HeLa cells incubated for 2 hrs followed by compound wash out and re-treatment for 4 hrs by NanoGlo assay; format: functional, cell-based
[8] = target: Transcriptional enhancer factor TEF-3 (Homo sapiens, UniProt Q15561); assay: Inhibition of Gal4-fused TEAD4 (unknown origin) interaction with YAP expressed in human HeLa cells assessed as basal transcriptional activity level up to 100 uM after 6 hrs by nanoluciferase reporter gene assay; format: cell-based
Rattus norvegicus [9] = organism: Rattus norvegicus; assay: Inhibition of TEAD in rat VSMC assessed as reduction in CCN1 m-RNA expression at 60 uM by RT-qPCR analysis; summary of the method: as §1
HeLa [10] = assay: Inhibition of TEAD in human HeLa cells assessed as reduction in CTGF m-RNA expression incubated for 2 hrs followed by compound wash out and re-treatment for 4 hrs by NanoGlo assay; format: cell-based
HeLa [11] = assay: Cytotoxicity against human HeLa cells assessed as reduction in cell viability by measuring ethidium homodimer-1 uptake at 20 uM preincubated for 10 mins followed by ethidium homodimer-1 addition measured after 10 mins by fluorescence assay; format: cell-based
Summary of the method: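 Live/dead cell viability assay in HeLa cells. Maximum death was set by treating cells 10 min with 0.1% Triton-X, then 10 min with 0.4 μM ethidium homodimer-1. Fluorescence was read on a plate reader.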

VSMC [12] = assay: Inhibition of PGK1 m-RNA expression in rat VSMC at 60 uM by RT-qPCR analysis; format: functional, cell-based; summary of the method: as §1
MCF7 = assay: Antiproliferative activity against human MCF7 assessed as reduction in EdU incorporation up to 40 uM after 24 hrs by Hoechst 33342 staining-based fluorescence assay; format: functional, cell-based
[13] = (§3) Inhibition of TEAD (unknown origin) expressed in rat VSMC after 6 hrs by nanoluciferase reporter gene assay
Summary of the method: (§4)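 Rat aortic VSMCs stably transduced with the 8×TEAD secreted nanoluciferase reporter were treated with compound over a concentration range for 6 h. Conditioned medium was assayed for nanoluciferase activity.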

Rattus norvegicus [14] = organism: Rattus norvegicus; assay: as §3; summary of the method: as §4
Rattus norvegicus [15] = organism: Rattus norvegicus; assay: Inhibition of TEAD in rat VSMC assessed as reduction in MYOC m-RNA expression at 60 uM by RT-qPCR analysis; summary of the method: as §1
[16] = target: T2, Transcriptional enhancer factor TEF-1 (Homo sapiens, UniProt P28347); assay: Inhibition of Gal4-fused TEAD1 (unknown origin) interaction with YAP expressed in human HeLa cells assessed as basal transcriptional activity level up to 100 uM after 6 hrs by nanoluciferase reporter gene assay; format: cell-based
[17] = target: T3, Transcriptional enhancer factor TEF-5 (Homo sapiens, UniProt Q99594); assay: Inhibition of Gal4-fused TEAD3 (unknown origin) interaction with YAP expressed in human HeLa cells assessed as basal transcriptional activity level after 6 hrs by nanoluciferase reporter gene assay; format: cell-based
VSMC [18] = assay: Antimigratory activity in […] incubated for overnight followed by media replacement and measured every hour for 24 hrs by phase contrast microscopic analysis; format: functional, cell-based; summary of the method: as §2
[19] = target: T4, Transcriptional enhancer factor TEF-4 (Homo sapiens, UniProt Q15562); assay: Inhibition of Gal4-fused TEAD2 (unknown origin) interaction with YAP expressed in human HeLa cells assessed as basal transcriptional activity level up to 100 uM after 6 hrs by nanoluciferase reporter gene assay; format: cell-based
VSMC [20] = assay: Inhibition of TBP m-RNA expression in rat VSMC at 60 uM by RT-qPCR analysis; format: functional, cell-based; summary of the method: as §1
[21] = target: T2, Transcriptional enhancer factor TEF-1; assay: Binding affinity to TEAD1 (194 to 411 residues) (unknown origin) by ITC assay
Summary of the method: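 Isothermal titration calorimetry with purified recombinant TEAD1 (residues 194–411). The GST tag was removed by PreScission protease cleavage at 4 °C for 18 h, glutathione was removed by dialysis against PBS, and free GST was removed with glutathione resin.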

[22] = target: T4, Transcriptional enhancer factor TEF-4; assay: Inhibition of Gal4-fused TEAD2 (unknown origin) interaction with YAP expressed in human HeLa cells assessed as basal transcriptional activity level after 6 hrs by nanoluciferase reporter gene assay; format: cell-based
[23] = Inhibition of TEAD in rat VSMC assessed as reduction in CCN1 m-RNA expression incubated for 2 hrs followed by compound wash out and re-treatment for 4 hrs by NanoGlo assay
[24] = target: T3, Transcriptional enhancer factor TEF-5; assay: Inhibition of Gal4-fused TEAD3 (unknown origin) interaction with YAP expressed in human HeLa cells assessed as basal transcriptional activity level up to 100 uM after 6 hrs by nanoluciferase reporter gene assay; format: cell-based

T4 sequence (Q15562 whole entry, the tested form may be a part): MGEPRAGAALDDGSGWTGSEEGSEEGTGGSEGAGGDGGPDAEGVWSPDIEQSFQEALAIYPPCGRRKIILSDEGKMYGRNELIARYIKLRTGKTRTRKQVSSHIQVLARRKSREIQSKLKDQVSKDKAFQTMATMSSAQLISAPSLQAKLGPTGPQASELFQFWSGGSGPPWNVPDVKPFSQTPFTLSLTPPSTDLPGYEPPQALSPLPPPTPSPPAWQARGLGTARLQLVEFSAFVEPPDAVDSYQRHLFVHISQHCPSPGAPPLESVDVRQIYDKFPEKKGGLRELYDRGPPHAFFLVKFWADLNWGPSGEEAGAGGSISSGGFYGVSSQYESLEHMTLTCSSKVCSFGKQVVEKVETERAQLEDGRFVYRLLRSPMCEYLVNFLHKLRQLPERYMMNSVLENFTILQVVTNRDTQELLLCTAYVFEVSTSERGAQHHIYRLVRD
T2 sequence (P28347 whole entry, the tested form may be a part): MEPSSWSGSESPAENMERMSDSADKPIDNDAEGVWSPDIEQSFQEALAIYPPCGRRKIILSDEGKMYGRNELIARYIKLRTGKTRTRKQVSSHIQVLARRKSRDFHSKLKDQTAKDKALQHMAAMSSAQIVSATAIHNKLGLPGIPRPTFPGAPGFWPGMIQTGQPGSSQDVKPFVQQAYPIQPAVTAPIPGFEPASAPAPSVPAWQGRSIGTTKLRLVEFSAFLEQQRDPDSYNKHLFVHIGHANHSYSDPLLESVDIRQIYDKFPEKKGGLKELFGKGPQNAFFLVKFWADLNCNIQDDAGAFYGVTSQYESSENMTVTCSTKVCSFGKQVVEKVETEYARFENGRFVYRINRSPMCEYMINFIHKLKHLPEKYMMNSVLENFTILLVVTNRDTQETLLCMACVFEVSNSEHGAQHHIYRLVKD
T3 sequence (Q99594 whole entry, the tested form may be a part): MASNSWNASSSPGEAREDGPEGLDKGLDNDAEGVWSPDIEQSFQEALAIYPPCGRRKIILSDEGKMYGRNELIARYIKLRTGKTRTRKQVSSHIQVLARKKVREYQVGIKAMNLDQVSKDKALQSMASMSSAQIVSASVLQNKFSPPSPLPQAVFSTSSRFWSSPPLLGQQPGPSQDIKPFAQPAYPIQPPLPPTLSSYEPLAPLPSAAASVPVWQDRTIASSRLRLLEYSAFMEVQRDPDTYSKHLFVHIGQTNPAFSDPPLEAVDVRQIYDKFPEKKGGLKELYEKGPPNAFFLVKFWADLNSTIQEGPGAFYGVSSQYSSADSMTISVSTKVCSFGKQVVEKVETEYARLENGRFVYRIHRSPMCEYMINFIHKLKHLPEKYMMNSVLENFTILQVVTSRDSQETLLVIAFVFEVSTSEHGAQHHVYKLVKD
Sequence of Transcriptional enhancer factor TEF-3 (Q15561 whole entry, the tested form may be a part): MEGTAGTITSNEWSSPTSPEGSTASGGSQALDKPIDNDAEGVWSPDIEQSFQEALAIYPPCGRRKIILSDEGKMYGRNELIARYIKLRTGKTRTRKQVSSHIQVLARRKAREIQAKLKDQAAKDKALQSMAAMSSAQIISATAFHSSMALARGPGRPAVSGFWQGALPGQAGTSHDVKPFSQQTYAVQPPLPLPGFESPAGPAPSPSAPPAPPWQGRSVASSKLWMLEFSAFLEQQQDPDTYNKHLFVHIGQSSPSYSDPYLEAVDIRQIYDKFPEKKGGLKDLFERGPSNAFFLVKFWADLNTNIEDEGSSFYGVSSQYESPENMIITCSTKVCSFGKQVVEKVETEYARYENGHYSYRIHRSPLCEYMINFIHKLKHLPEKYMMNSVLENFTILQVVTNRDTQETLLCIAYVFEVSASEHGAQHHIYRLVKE

Cc1ccc2c(c1)c1c3n2CCNC3CCC1 (stereo not given) [PIRLINDOLE]
EC50 [1]: 58 µM | inhibition [2]: inactive | inhibition (VSMC [3]): inactive | Activity (VSMC [4]): Dose-dependent effect | inhibition (HeLa [5]): Dose-dependent effect | inhibition (HeLa [6]): inactive | inhibition (HeLa [7]): inactive | inhibition [8]: Active | inhibition (Rattus norvegicus [9]): Active | inhibition (HeLa [10]): Dose-dependent effect | Activity (HeLa [11]): Non-Toxic | inhibition (VSMC [12]): inactive | Activity (MCF7): inactive | IC50 [13]: 24 µM | inhibition (Rattus norvegicus [14]): Dose-dependent effect | inhibition (Rattus norvegicus [15]): Active | inhibition [16]: Active | IC50 [17]: 44 µM | Activity (VSMC [18]): Dose-dependent effect | inhibition [19]: Active | inhibition (VSMC [20]): inactive | Kd [21]: 12 µM | IC50 [22]: 33 µM | EC50 [23]: 48 µM | inhibition [24]: Active
